ChEMBL document CHEMBL1811848 (Bioorg Med Chem Lett, 2011)
Calls of active or inactive are those of the source. The calls are words filed in the database; no cut-off is given here.

Experiments:
Mus musculus [1] = species on record: Mus musculus; assay: Hypolipidemic activity in Swiss albino mouse assessed as reduction in triglyceride level; format: functional
Rattus norvegicus [2] = assay: Toxicity in female Wistar rat assessed as kidney to body weight ratio at 30 mg/kg, po measured after 28 days (reference value: 0.733 +/- 0.007); format: organism-based; design: dose 30 mg/kg, route oral; settings: in vivo, 672 h
Rattus norvegicus [3] = assay: Toxicity in male Wistar rat assessed as heart to body weight ratio at 30 mg/kg, po measured after 28 days (reference value: 0.383 +/- 0.012); format: organism-based; design: dose 30 mg/kg, route oral; settings: in vivo, 672 h
Rattus norvegicus [4] = assay: Toxicity in male Wistar rat assessed as thymus to body weight ratio at 3 mg/kg, po measured after 28 days (reference value: 0.081+/- 0.013); format: organism-based; design: dose 3 mg/kg, route oral; settings: in vivo, 672 h
Rattus norvegicus [5] = assay: Toxicity in female Wistar rat assessed as SGOT level at 3 mg/kg, po measured after 28 days (reference value: 155.70 +/- 6.56 U/L); format: organism-based; design: dose 3 mg/kg, route oral; settings: in vivo, 672 h
Mus musculus [6] = assay: Hypolipidemic activity in Swiss albino mouse assessed as reduction in triglyceride level at 0.003 mg/kg, po; format: functional; design: scale not given: the % may be the effect or the level left
Mus musculus [7] = assay: Hypolipidemic activity in Swiss albino mouse assessed as reduction in triglyceride level at 3 mg/kg, po; format: functional; design: scale not given: the % may be the effect or the level left
Rattus norvegicus [8] = assay: Toxicity in male Wistar rat assessed as kidney to body weight ratio at 3 mg/kg, po measured after 28 days (reference value: 0.745 +/- 0.012); format: organism-based; design: dose 3 mg/kg, route oral; settings: in vivo, 672 h
Rattus norvegicus [9] = assay: Toxicity in male Wistar rat assessed as adrenal to body weight ratio at 30 mg/kg, po measured after 28 days (reference value: 0.018 +/- 0.001); format: organism-based; design: dose 30 mg/kg, route oral; settings: in vivo, 672 h
Rattus norvegicus [10] = assay: Toxicity in male Wistar rat assessed as thymus to body weight ratio at 30 mg/kg, po measured after 28 days (reference value: 0.081 +/- 0.013); format: organism-based; design: dose 30 mg/kg, route oral; settings: in vivo, 672 h
Rattus norvegicus [11] = assay: Toxicity in female Wistar rat assessed as uterus to body weight ratio at 30 mg/kg, po measured after 28 days (reference value: 0.233 +/- 0.041); format: organism-based; design: dose 30 mg/kg, route oral; settings: in vivo, 672 h
Rattus norvegicus [12] = assay: Toxicity in female Wistar rat assessed as kidney to body weight ratio at 3 mg/kg, po measured after 28 days (reference value: 0.733 +/- 0.007); format: organism-based; design: dose 3 mg/kg, route oral; settings: in vivo, 672 h
Rattus norvegicus [13] = assay: Toxicity in female Wistar rat assessed as albumin level at 3 mg/kg, po measured after 28 days (reference value: 3.92 +/- 0.18 g.dl); format: organism-based; design: dose 3 mg/kg, route oral; settings: in vivo, 672 h
Rattus norvegicus [14] = assay: Toxicity in male Wistar rat assessed as […] level at 3 mg/kg, po measured after 28 days (reference value: 243.88 +/- 20.34 U/L); format: organism-based; design: dose 3 mg/kg, route oral; settings: in vivo, 672 h
Rattus norvegicus [15] = assay: Toxicity in male Wistar rat assessed as epididymine to body weight ratio at 3 mg/kg, po measured after 28 days (reference value: 0.391 +/- 0.017); format: organism-based; design: dose 3 mg/kg, route oral; settings: in vivo, 672 h
Mus musculus [16] = assay: Hypolipidemic activity in db/db mouse assessed as reduction in triglyceride level at 0.03 mg/kg, po; format: functional; design: scale not given: the % may be the effect or the level left
Rattus norvegicus [17] = assay: Toxicity in female Wistar rat assessed as ovary to body weight ratio at 30 mg/kg, po measured after 28 days (reference value: 0.039 +/- 0.005); format: organism-based, Female gonad; design: dose 30 mg/kg, route oral; settings: in vivo, 672 h
Mus musculus [18] = assay: Antihyperglycemic activity in db/db mouse assessed as reduction in glucose level at 3 mg/kg/day, po administered for 6 days relative to control; format: functional; design: scale not given: the % may be the effect or the level left
Method in brief: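 Male db/db mice aged 6–8 weeks were dosed orally once daily for 6 days. Plasma glucose was then measured and expressed as % change versus vehicle-treated controls.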

Mus musculus [19] = assay: Antihyperglycemic activity in db/db mouse assessed as reduction in plasma glucose level at 0.1 mg/kg, po; format: functional; design: scale not given: the % may be the effect or the level left
Rattus norvegicus [20] = assay: Toxicity in male Wistar rat assessed as urea level at 30 mg/kg, po measured after 28 days (reference value: 30.52 +/- 0.79 mg/dl); format: organism-based; design: dose 30 mg/kg, route oral; settings: in vivo, 672 h
Rattus norvegicus [21] = assay: Toxicity in female Wistar rat assessed as hemoglobin level at 30 mg/kg, po measured after 28 days (reference value: 11.90 +/- 0.19 g/dl); format: organism-based; design: dose 30 mg/kg, route oral; settings: in vivo, 672 h
Rattus norvegicus [22] = assay: Toxicity in female Wistar rat assessed as thymus to body weight ratio at 30 mg/kg, po measured after 28 days (reference value: 0.094 +/- 0.01); format: organism-based; design: dose 30 mg/kg, route oral; settings: in vivo, 672 h
Mus musculus [23] = assay: Hypolipidemic activity in Swiss albino mouse assessed as reduction in triglyceride level at 0.3 mg/kg, po; format: functional; design: scale not given: the % may be the effect or the level left
Rattus norvegicus [24] = assay: Toxicity in female Wistar rat assessed as brain to body weight ratio at 30 mg/kg, po measured after 28 days (reference value: 0.970 +/- 0.023); format: organism-based; design: dose 30 mg/kg, route oral; settings: in vivo, 672 h
Rattus norvegicus [25] = assay: Toxicity in male Wistar rat assessed as SGOT level at 30 mg/kg, po measured after 28 days (reference value: 135.14 +/- 6.89 U/L); format: organism-based; design: dose 30 mg/kg, route oral; settings: in vivo, 672 h
Rattus norvegicus [26] = assay: Toxicity in male Wistar rat assessed as change in body weight at 30 mg/kg, po measured after 28 days relative to control; format: organism-based; design: dose 30 mg/kg, route oral; settings: in vivo, 672 h
Rattus norvegicus [27] = assay: Toxicity in female Wistar rat assessed as thymus to body weight ratio at 3 mg/kg, po measured after 28 days (reference value: 0.094 +/-0.01); format: organism-based; design: dose 3 mg/kg, route oral; settings: in vivo, 672 h
Mus musculus [28] = assay: Hypolipidemic activity in db/db mouse assessed as reduction in triglyceride level at 0.3 mg/kg, po; format: functional; design: scale not given: the % may be the effect or the level left
Mus musculus [29] = assay: Hypolipidemic activity in Swiss albino mouse assessed as reduction in triglyceride level at 0.03 mg/kg, po; format: functional; design: scale not given: the % may be the effect or the level left
Mus musculus [30] = assay: Hypolipidemic activity in db/db mouse assessed as reduction in triglyceride level at 0.1 mg/kg, po; format: functional; design: scale not given: the % may be the effect or the level left
Rattus norvegicus [31] = assay: Toxicity in male Wistar rat assessed as heart to body weight ratio at 3 mg/kg, po measured after 28 days (reference value: 0.383 +/- 0.012); format: organism-based; design: dose 3 mg/kg, route oral; settings: in vivo, 672 h
[32] = molecular target: T1, Peroxisome proliferator-activated receptor delta (Homo sapiens) (UniProt Q03181); assay: Transactivation of human PPARdelta expressed in human HepG2 cells co-transfected with PPRE3-TK-Luc by luciferase reporter gene assay; format: cell-based
T1 sequence (whole entry): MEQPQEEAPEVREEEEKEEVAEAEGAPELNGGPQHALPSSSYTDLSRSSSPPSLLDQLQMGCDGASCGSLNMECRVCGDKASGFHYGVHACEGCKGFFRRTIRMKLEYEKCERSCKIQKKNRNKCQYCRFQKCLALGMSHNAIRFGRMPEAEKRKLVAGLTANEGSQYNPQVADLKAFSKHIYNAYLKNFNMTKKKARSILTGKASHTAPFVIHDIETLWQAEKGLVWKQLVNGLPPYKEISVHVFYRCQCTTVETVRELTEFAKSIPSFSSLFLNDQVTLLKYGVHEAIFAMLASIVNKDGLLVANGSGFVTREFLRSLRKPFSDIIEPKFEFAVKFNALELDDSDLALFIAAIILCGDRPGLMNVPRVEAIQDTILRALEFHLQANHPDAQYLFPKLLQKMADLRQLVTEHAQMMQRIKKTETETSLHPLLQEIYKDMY
Method in brief: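 HepG2 cells transfected with pSG5 vector carrying hPPARα, hPPARγ or hPPARδ cDNA, co-transfected with PPRE3-TK-luc. Firefly luciferase activity measured with a commercial kit. β-galactosidase activity read on an ELISA reader. Controls: WY14643 (α), rosiglitazone (γ), GW501516 (δ).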

Rattus norvegicus [33] = assay: Toxicity in female Wistar rat assessed as heart to body weight ratio at 30 mg/kg, po measured after 28 days (reference value: 0.403 +/- 0.010); format: organism-based; design: dose 30 mg/kg, route oral; settings: in vivo, 672 h

CCO[C@@H](Cc1ccc(OCCc2nc(-c3ccc(C)s3)oc2C)cc1)C(=O)O
ED50 (Mus musculus [1]): 0.01 mg/kg | Ratio (Rattus norvegicus [2]): 0.915 | Ratio (Rattus norvegicus [3]): 0.479 | Ratio (Rattus norvegicus [4]): 0.089 | Activity (Rattus norvegicus [5]): 157.09 U/L | Activity (Mus musculus [6]): 41.5% | Activity (Mus musculus [7]): 83.1% | Ratio (Rattus norvegicus [8]): 0.807 | Ratio (Rattus norvegicus [9]): 0.018 | Ratio (Rattus norvegicus [10]): 0.075 | Ratio (Rattus norvegicus [11]): 0.189 | Ratio (Rattus norvegicus [12]): 0.804 | Activity (Rattus norvegicus [13]): 4.03 g/dL | Activity (Rattus norvegicus [14]): 470.5 U/L | Ratio (Rattus norvegicus [15]): 0.36 | Activity (Mus musculus [16]): 25.9% | Ratio (Rattus norvegicus [17]): 0.024 | Activity (Mus musculus [18]): 72% | Activity (Mus musculus [19]): 51.7% | Activity (Rattus norvegicus [20]): 34.58 mg/dL | Activity (Rattus norvegicus [21]): 11.83 g/dL | Ratio (Rattus norvegicus [22]): 0.066 | Activity (Mus musculus [23]): 80.8% | Ratio (Rattus norvegicus [24]): 0.939 | Activity (Rattus norvegicus [25]): 245.24 U/L | Activity (Rattus norvegicus [26]): 24.01% | Ratio (Rattus norvegicus [27]): 0.101 | Activity (Mus musculus [28]): 51.8% | Activity (Mus musculus [29]): 65.6% | Activity (Mus musculus [30]): 49.4% | Ratio (Rattus norvegicus [31]): 0.412 | Activity [32]: inactive | Ratio (Rattus norvegicus [33]): 0.501
